Measurements: ChEMBL document CHEMBL2062496, “Identification of a sirtuin 3 inhibitor that displays selectivity over sirtuin 1 and 2” (Eur J Med Chem, 2012)
Active and inactive are the calls of the source. The rule behind the calls is not given here.

What was measured:
NCI-H460 = assay: Growth inhibition of human NCI-H460 cells assessed as cell growth at 10 uM after 48 hrs by MTT assay; values are per cent of control; details: NCI-H460, 48 h
U-251 = assay: Growth inhibition of human U251 cells assessed as cell growth at 10 uM after 48 hrs by MTT assay; values are per cent of control; details: U-251, 48 h
NCI-H522 = assay: Growth inhibition of human NCI-H522 cells assessed as cell growth at 10 uM after 48 hrs by MTT assay; values are per cent of control; details: NCI-H522, 48 h
COLO 205 = assay: Growth inhibition of human COLO205 cells assessed as cell growth at 10 uM after 48 hrs by MTT assay; values are per cent of control; details: COLO 205, 48 h
[1] = molecular target: T1, NAD-dependent protein deacetylase sirtuin-1 (Homo sapiens) (UniProt Q96EB6); assay: Inhibition of human SIRT1 assessed as enzyme activity using Fluor-de-Lys as substrate at 100 uM by fluorometry
T1 sequence (whole entry): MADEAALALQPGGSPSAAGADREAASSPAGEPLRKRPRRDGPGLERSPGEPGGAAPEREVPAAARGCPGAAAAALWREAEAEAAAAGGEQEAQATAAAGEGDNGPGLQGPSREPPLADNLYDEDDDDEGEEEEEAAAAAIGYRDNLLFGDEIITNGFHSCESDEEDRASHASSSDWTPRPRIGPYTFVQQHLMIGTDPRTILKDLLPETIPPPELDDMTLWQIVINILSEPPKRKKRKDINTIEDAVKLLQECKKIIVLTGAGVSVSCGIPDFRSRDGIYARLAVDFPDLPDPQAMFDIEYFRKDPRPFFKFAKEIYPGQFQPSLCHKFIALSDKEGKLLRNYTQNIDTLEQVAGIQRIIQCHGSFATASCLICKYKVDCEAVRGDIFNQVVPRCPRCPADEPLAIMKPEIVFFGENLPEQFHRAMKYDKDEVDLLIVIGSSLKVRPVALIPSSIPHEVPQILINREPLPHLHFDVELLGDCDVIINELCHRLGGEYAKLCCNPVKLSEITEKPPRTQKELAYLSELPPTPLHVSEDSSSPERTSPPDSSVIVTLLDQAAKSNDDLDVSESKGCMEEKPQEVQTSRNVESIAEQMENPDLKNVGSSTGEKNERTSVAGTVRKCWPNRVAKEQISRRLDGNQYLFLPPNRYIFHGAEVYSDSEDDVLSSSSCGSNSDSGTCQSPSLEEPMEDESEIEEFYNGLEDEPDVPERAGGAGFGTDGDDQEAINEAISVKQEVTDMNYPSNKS
Method in brief: (§1)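 Commercial Fluor-de-Lys kit, substrate human p53 379–382 peptide (Arg-His-Lys-Lys(Ac)). Human Sirt1 or Sirt2 was incubated with substrate, NAD+ and compound at 1 mM, also tested at 100 µM. Fluorescence scales with Lys382 deacetylation. Activity is expressed relative to control, mean ± S.E.M. of 3–4 replicates.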

UACC-62 = assay: Growth inhibition of human UACC62 cells assessed as cell growth at 10 uM after 48 hrs by MTT assay; values are per cent of control; details: UACC-62, 48 h
SNB-19 = assay: Growth inhibition of human SNB19 cells assessed as cell growth at 10 uM after 48 hrs by MTT assay; values are per cent of control; details: SNB-19, 48 h
SR = assay: Growth inhibition of human SR cells assessed as cell growth at 10 uM after 48 hrs by MTT assay; values are per cent of control
K562 = assay: Growth inhibition of human K562 cells assessed as cell growth at 10 uM after 48 hrs by MTT assay; values are per cent of control; details: K562, 48 h
SNB-75 = assay: Growth of human SNB75 cells assessed as cell growth at 10 uM after 48 hrs by MTT assay; details: SNB-75, 48 h
CCRF-CEM = assay: Growth of human CCRF-CEM cells assessed as cell growth at 10 uM after 48 hrs by MTT assay
[2] = molecular target: T2, NAD-dependent protein deacetylase sirtuin-2 (Homo sapiens) (UniProt Q8IXJ6); assay: Inhibition of human SIRT2 assessed as enzyme activity using Fluor-de-Lys as substrate at 1 mM by fluorometry; set-up: scale not given: the % may be the effect or the level left
T2 sequence (whole entry): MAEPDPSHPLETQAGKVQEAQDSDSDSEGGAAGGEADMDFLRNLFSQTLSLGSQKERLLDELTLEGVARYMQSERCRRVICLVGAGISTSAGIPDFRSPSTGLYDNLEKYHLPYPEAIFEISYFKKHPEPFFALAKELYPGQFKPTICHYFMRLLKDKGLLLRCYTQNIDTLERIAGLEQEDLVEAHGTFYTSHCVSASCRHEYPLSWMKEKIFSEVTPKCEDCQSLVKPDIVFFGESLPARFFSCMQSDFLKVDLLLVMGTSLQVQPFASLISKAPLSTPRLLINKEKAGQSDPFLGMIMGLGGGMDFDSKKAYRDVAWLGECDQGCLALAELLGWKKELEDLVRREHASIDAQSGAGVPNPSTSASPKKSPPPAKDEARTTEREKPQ
Method in brief: as §1

SK-MEL-2 = assay: Growth inhibition of human SK-MEL-2 cells assessed as cell growth at 10 uM after 48 hrs by MTT assay; values are per cent of control; details: SK-MEL-2, 48 h
EKVX = assay: Growth inhibition of human EKVX cells assessed as cell growth at 10 uM after 48 hrs by MTT assay; values are per cent of control
TK-10 = assay: Growth inhibition of human TK10 cells assessed as cell growth at 10 uM after 48 hrs by MTT assay; values are per cent of control; details: TK-10, 48 h
LOX IMVI = assay: Growth inhibition of human LOXIMVI cells assessed as cell growth at 10 uM after 48 hrs by MTT assay; values are per cent of control
SK-MEL-28 = assay: Effect on ATP level in human SK-MEL-28 cells maintained in medium containing GF and glucose at 100 uM after 24 hrs by luciferase-based assay; format: functional, cell-based
Method in brief: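 SK-MEL-28 cells in DMEM with 10% FBS, grown 24 h in 96-well plates in regular medium (growth factors, glucose), with or without compound at 100 µM. Antimycin served as positive control. Cellular ATP was released with a somatic cell releasing reagent and read by luciferase/luciferin bioluminescence. Mean ± S.E.M. of 10–14 replicates from 3 separate experiments.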

## c1cncc(-c2cnn[nH]2)c1
NCI-H460
  growth, % of control at 10 µM: 115%
U-251
  growth, % of control at 10 µM: 111%
NCI-H522
  growth, % of control at 10 µM: 101%
COLO 205
  growth, % of control at 10 µM: 23.8%
[1]
  inhibition: inactive
UACC-62
  growth, % of control at 10 µM: 90.7%
SNB-19
  growth, % of control at 10 µM: 102%
SR
  growth, % of control at 10 µM: 97.3%
K562
  growth, % of control at 10 µM: 75.2%
SNB-75
  growth, % of control at 10 µM: 93%
CCRF-CEM
  growth, % of control at 10 µM: 24.8%
[2]
  Activity: 92%
SK-MEL-2
  growth, % of control at 10 µM: 109%
EKVX
  growth, % of control at 10 µM: 76.4%
TK-10
  growth, % of control at 10 µM: 103%
LOX IMVI
  growth, % of control at 10 µM: 102%
SK-MEL-28
  Activity: inactive
